Reference: ChEMBL document CHEMBL1140213, “Synthesis and structure-activity relationship studies of 2-(N-substituted)-aminobenzimidazoles as potent negative gating modulators ofsmall conductance Ca2+-activated K+ channels” (J Med Chem, 2008)
The source made the active and inactive calls. No cut-off for these calls is given here.

Key:
[1] = target: Small conductance calcium-activated potassium channel protein 3 (Rattus norvegicus, UniProt P70605); test: (§1) Inhibition of Wistar rat recombinant SK3 channel expressed in HEK293 cells by whole cell patch clamp technique; format: cell-based
In short: (§2)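 Whole-cell patch clamp on HEK293 cells stably expressing rat SK3. Extracellular solution contains 4 mM K+. Pipette Ca2+ is buffered at 400 nM. Kd comes from single-concentration kinetics experiments (n = independent experiments), reported as mean ± SEM.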

[2] = target: Small conductance calcium-activated potassium channel protein 3 (Rattus norvegicus) (UniProt P70605); test: as §1; format: cell-based; in short: as §2
[3] = Inhibition of human SK3 channel Q493A;D495A mutant expressed in HEK293 cells assessed as Ca2+ sensitivity by inside-out patch clamp technique; format: cell-based
In short: (§3)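 Inside-out patches from HEK293 cells transiently transfected (lipofectamine) with hSK3 or hSK3(Q493A;D495A), recorded 2-4 days after transfection. Patches are exposed to a series of Ca2+-buffered solutions. Currents are normalized to the current induced by 10 µM Ca2+, and Hill fits give EC50(Ca2+) and nH. Mean ± SEM.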

[4] = Inhibition of human SK3 channel Q493A;D495A mutant expressed in HEK293 cells; format: cell-based
HEK293 = test: Inhibition of human SK3 channel Q493A;D495A mutant expressed in HEK293 cells at 300 nM by whole cell assay; format: cell-based
[5] = target: T1, Small conductance calcium-activated potassium channel protein 3 (Homo sapiens, UniProt Q9UGI6); test: Inhibition of wild type human SK3 channel expressed in HEK293 cells; format: cell-based
[6] = target: T1, Small conductance calcium-activated potassium channel protein 3; test: Inhibition of wild type human SK3 channel expressed in HEK293 cells assessed as Ca2+ sensitivity by inside-out patch clamp technique; format: cell-based; in short: as §3
[7] = target: T1, Small conductance calcium-activated potassium channel protein 3; test: Inhibition of wild type human SK3 channel expressed in HEK293 cells at 300 nM by whole cell assay; format: cell-based
[8] = target: Small conductance calcium-activated potassium channel protein 1 (Homo sapiens, UniProt Q92952); test: Inhibition of human SK1 channel by inside-out patch clamp technique
[9] = target: T1, Small conductance calcium-activated potassium channel protein 3; test: Inhibition of human SK3 channel expressed in HEK293 cells assessed as Ca2+ induced current after drug wash out by whole cell patch clamp technique in presence of bicuculline methobromide; format: cell-based
In short: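 Whole-cell SK3 current is measured every 5 s at 0 mV from voltage ramps (-120 to +30 mV). Pipette Ca2+ is buffered at 400 nM. Inhibition is followed to steady state (about 5 min) and then washed out. Bicuculline methobromide (100 µM) is applied for 20 s during the wash. Kd is fitted from the kinetics.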

[10] = target: T1, Small conductance calcium-activated potassium channel protein 3; test: Inhibition of human SK3 channel by inside-out patch clamp technique
[11] = target: Small conductance calcium-activated potassium channel protein 2 (Homo sapiens, UniProt Q9H2S1); test: Inhibition of human SK2 channel by inside-out patch clamp technique
Chain of Small conductance calcium-activated potassium channel protein 2 (Q9H2S1 whole entry): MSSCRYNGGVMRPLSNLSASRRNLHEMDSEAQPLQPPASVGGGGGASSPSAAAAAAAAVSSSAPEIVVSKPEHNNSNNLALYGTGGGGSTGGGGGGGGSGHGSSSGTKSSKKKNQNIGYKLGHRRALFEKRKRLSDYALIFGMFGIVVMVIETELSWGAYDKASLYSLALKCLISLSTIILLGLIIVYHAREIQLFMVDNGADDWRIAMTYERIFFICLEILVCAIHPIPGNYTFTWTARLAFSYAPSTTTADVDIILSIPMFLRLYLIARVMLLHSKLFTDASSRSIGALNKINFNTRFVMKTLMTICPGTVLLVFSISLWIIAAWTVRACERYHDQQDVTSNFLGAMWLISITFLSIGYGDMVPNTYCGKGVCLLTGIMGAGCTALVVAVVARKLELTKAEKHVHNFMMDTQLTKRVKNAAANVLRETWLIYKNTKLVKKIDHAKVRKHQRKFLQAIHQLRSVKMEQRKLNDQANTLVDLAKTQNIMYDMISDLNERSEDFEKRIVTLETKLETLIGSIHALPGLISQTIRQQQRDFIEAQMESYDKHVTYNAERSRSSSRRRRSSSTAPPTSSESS

Chain of Small conductance calcium-activated potassium channel protein 3 (Rattus norvegicus, UniProt P70605) (P70605 whole entry): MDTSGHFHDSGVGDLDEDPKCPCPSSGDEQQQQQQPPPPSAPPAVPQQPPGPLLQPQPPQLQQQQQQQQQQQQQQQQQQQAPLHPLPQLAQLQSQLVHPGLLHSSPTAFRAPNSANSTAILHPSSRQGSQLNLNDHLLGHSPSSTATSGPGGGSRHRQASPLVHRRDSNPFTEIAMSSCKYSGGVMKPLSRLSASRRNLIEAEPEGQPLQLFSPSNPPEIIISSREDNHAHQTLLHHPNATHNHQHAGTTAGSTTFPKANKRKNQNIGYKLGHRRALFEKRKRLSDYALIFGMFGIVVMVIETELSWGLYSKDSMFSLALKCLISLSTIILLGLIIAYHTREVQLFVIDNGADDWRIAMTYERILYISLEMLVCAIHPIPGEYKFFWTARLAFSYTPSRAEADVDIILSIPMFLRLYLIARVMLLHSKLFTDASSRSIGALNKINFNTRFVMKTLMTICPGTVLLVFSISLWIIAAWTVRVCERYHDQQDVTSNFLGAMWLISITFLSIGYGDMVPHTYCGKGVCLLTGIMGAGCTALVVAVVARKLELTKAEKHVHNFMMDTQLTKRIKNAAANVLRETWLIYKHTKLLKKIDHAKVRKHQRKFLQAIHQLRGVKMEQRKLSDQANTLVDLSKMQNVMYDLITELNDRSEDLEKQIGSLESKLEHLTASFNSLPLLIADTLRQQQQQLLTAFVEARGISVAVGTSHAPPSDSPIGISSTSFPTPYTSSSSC
Chain of Small conductance calcium-activated potassium channel protein 3 (Rattus norvegicus) (P70605 whole entry): as above
T1 sequence (Q9UGI6 whole entry): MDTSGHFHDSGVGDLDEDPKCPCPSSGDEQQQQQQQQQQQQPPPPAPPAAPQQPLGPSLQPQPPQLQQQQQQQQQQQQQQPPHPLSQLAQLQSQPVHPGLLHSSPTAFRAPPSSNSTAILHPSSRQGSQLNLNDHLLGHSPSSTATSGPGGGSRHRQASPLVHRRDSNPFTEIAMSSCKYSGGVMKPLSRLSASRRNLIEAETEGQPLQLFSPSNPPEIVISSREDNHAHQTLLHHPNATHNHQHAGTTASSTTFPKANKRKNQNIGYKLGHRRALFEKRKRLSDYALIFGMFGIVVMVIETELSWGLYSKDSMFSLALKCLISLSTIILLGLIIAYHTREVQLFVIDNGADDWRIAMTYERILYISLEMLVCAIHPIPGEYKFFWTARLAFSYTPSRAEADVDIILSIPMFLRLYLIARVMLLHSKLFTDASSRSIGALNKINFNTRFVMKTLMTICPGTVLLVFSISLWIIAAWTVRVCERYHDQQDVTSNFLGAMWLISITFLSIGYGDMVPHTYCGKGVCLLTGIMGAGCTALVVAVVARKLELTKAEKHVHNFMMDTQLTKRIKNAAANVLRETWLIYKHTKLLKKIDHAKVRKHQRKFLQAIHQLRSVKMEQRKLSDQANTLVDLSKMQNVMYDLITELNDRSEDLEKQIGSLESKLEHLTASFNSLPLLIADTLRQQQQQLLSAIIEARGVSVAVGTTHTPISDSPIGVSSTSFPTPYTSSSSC
Chain of Small conductance calcium-activated potassium channel protein 1 (Q92952 whole entry): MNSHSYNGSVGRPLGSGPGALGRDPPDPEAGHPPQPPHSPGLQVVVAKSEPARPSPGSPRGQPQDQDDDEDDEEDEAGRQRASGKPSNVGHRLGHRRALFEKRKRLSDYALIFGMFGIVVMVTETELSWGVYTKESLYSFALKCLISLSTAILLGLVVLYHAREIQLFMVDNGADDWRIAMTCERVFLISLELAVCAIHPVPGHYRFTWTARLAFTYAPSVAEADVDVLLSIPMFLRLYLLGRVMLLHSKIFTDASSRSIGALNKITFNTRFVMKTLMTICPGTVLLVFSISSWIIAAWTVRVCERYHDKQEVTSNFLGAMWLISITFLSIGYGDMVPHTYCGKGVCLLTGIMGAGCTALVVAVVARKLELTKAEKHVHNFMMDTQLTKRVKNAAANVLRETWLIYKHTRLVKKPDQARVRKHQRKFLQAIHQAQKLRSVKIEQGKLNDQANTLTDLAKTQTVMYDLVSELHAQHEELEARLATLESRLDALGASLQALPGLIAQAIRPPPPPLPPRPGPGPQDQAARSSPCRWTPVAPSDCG

Kd [1] [nM]	Structure (SMILES)	other results
> 10000	c1ccc2c(c1)OCCC2Nc1nc2ccccc2[nH]1 (stereo not given)	–
540	c1ccc2[nH]c(NC3CCCc4sccc43)nc2c1 (stereo not given)	–
34	Fc1ccc2c(c1)C(Nc1nc3ccccc3[nH]1)CCC2 (stereo not given)	–
450	c1ccc2c(c1)CCC[C@@H]2Nc1nc2ccccc2[nH]1	–
32	CC1CCC(Nc2nc3ccccc3[nH]2)c2ccccc21 (stereo not given)	–
31	c1ccc2c3c(ccc2c1)CCCC3Nc1nc2ccccc2[nH]1 (stereo not given)	–
77	c1ccc2c(c1)CCC[C@H]2Nc1nc2ccccc2[nH]1	EC50 [3]: 440 nM; Kd [4]: 430 nM; inhibition (HEK293): 45%; Kd [5]: 100 nM; EC50 [6]: 400 nM; inhibition [7]: 75%
44	Clc1cccc2c1CCCC2Nc1nc2ccccc2[nH]1 (stereo not given)	–
2000	c1ccc2c(c1)CCC(Nc1nc3ccccc3[nH]1)C2 (stereo not given)	–
170	CC1CCc2ccccc2C1Nc1nc2ccccc2[nH]1 (stereo not given)	–
130	c1ccc2c(c1)SCCC2Nc1nc2ccccc2[nH]1 (stereo not given)	–
20	Cc1ccc2c(c1)C(Nc1nc3ccccc3[nH]1)CCC2 (stereo not given)	–
1700	c1ccc2c(c1)CC(Nc1nc3ccccc3[nH]1)C2	–
130	c1ccc2c(c1)CCCC2Nc1nc2ccccc2[nH]1 (stereo not given)	–
11	Brc1ccc2c(c1)C(Nc1nc3ccccc3[nH]1)CCC2 (stereo not given)	–
790	c1ccc2c(c1)CCC2Nc1nc2ccccc2[nH]1 (stereo not given)	–
600	c1ccc(-c2ccc3c(c2)C(Nc2nc4ccccc4[nH]2)CCC3)cc1 (stereo not given)	–
6500	c1ccc2[nH]c(NC3CCCc4ccncc43)nc2c1 (stereo not given)	–
17	Clc1ccc2c(c1)C(Nc1nc3ccccc3[nH]1)CCC2 (stereo not given)	–
120	Clc1ccc2c(c1)CCCC2Nc1nc2ccccc2[nH]1 (stereo not given)	–
61	COc1ccc2c(c1)C(Nc1nc3ccccc3[nH]1)CCC2 (stereo not given)	–
9.1	Clc1cc2c(cc1Cl)C(Nc1nc3ccccc3[nH]1)CCC2 (stereo not given)	Kd [8]: 54 nM; Kd [9]: 7.8 nM; Kd [10]: 60 nM; EC50 [6]: 1810 nM; Kd [11]: 47 nM
27	Clc1cccc2c1C(Nc1nc3ccccc3[nH]1)CCC2 (stereo not given)	–
590	c1ccc2c(c1)CCCCC2Nc1nc2ccccc2[nH]1 (stereo not given)	–

The remaining lines, values behind:

Structure (SMILES)	Kd [1] [nM]	other results
c1ccc(CCc2nc3ccccc3[nH]2)cc1	> 10000	–
O=C(Nc1nc2ccccc2[nH]1)c1ccc(Cl)cc1	> 10000	–
Cc1cc(C)c2c(c1)C(Nc1nc3ccccc3[nH]1)CCC2 (stereo not given)	33	–
Cc1cc(NC2CCCCC2)nc(-n2nc(C)cc2C)n1	–	Activity [2]: Active
c1ccc2c(c1)CCN(c1nc3ccccc3[nH]1)C2	14000	–
Clc1ccc(CNc2nc3ccccc3[nH]2)cc1	640	–
C[N+]1(C)CCc2cc3c(cc2[C@H]1[C@@H]1OC(=O)c2c1ccc1c2OCO1)OCO3	–	IC50 [1]: 7000 nM
COc1ccc(CC2c3cc(OC)c(OC)cc3CC[N+]2(C)CCC(=O)OCCCCCOC(=O)CC[N+]2(C)CCc3cc(OC)c(OC)cc3C2Cc2ccc(OC)c(OC)c2)cc1OC (stereo not given) [ATRACURIUM]	6400	–
COc1ccc(C[C@H]2c3cc(OC)c(OC)cc3CC[N+]2(C)C)cc1OC [LAUDANOSINE METHIODIDE]	2600	–
COc1cc2c3cc1Oc1cc(ccc1O)C[C@@H]1c4c(cc(OC)c(O)c4Oc4ccc(cc4)C[C@@H]3N(C)CC2)CC[N+]1(C)C	16000	–
CCn1c(=O)[nH]c2ccccc21	–	Activity [2]: Active
c1ccc(C2CCCN2c2nc3ccccc3[nH]2)cc1 (stereo not given)	1600	–
O=C1Nc2c(ccc(Cl)c2Cl)/C1=N\O	–	Activity [2]: Active
Cc1cc(N)c2ccccc2[n+]1CCCCCCCCCC[n+]1c(C)cc(N)c2ccccc21 [DEQUALINIUM CHLORIDE]	180	–
c1ccc2c(c1)c1cc[n+]2CCCCC[n+]2ccc(c3ccccc32)NCCCCCN1	0.43	–
c1ccc(C2CCCCN2c2nc3ccccc3[nH]2)cc1 (stereo not given)	750	–
Clc1ccc(CNc2nc3ccccc3[nH]2)cc1Cl	200	–
CC(=O)O[C@H]1C[C@@H]2CC[C@@H]3[C@H](CC[C@@]4(C)[C@H]3CC[C@H]([N+]3(C)CCCCC3)[C@@H]4OC(C)=O)[C@@]2(C)C[C@@H]1[N+]1(C)CCCCC1 [PENUCURONIUM]	21000	–
c1cc2cc(c1)C[n+]1ccc(c3ccccc31)NCc1ccc(cc1)CNc1cc[n+](c3ccccc13)C2	2.7	–
c1ccc(CNc2nc3ccccc3[nH]2)cc1	2700	–
